Assay outcomes (PubChem)
PKA-R1A act: activators of PKA-R1A complex. hit rate 0.083% among 340,000. activation, % at 11.4 µM. PKA-R1A dissociation, Cy5-IP20 fluorescence polarization; scaled: DMSO 0%, 113 µM cGMP 100%;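 active = percent activation above the mean of all tested compounds plus 3 SD, cut at about 19% in these data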;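 note: higher means more PKAc released from R1A so a rise in polarization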
S100A4 inh HTS: inhibitors of human S100A4 binding to myosin IIA peptide; S100A4/TAMRA-MyoIIA peptide fluorescence polarization; hit rate 0.14% among 360,000; inhibition, % at 10.7 µM;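 active = mean inhibition of at least 70% across replicates, with every replicate also reaching that level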
Target sequence (P26447 whole entry, looked up): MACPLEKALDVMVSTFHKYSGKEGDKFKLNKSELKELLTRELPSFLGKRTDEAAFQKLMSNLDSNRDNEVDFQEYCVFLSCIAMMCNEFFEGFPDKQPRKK
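System – human S100A4 monomer protein, biochemical binding assay · Buffer or medium – Calcium-containing HEPES buffer, pH 7.2 · Timing – 5 min between mix addition and reading · Also added – TAMRA-labelled myosin IIA heavy-chain peptide probe, 5 nM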
PKA-R2B act: activators of human PKA-R2B complex; hit rate 0.079% among 340,000; PKA-R2B holoenzyme dissociation, Cy5-IP20 fluorescence polarization; R2B truncated from residue 108, S112A mutant; 0% DMSO only, 100% 113 µM cGMP; AID 504700; activation, % at 11.4 µM;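 active = activation above a cutoff set at the mean over all compounds plus 3 SD, cut at about 18% in these data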;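 note: higher means more holoenzyme dissociation and a rise in polarization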
SIRT5 inh: inhibitors of human sirtuin-5 desuccinylase. Q9NXA8. Purified SirT5, succinyl-peptide AMC, trypsin-coupled fluorescence. inhibition, % at 15 µM. hit rate 1.1% among 330,000. AID 652115; in the data active = inhibition above about 15%
Target sequence (Q9NXA8 whole entry, looked up): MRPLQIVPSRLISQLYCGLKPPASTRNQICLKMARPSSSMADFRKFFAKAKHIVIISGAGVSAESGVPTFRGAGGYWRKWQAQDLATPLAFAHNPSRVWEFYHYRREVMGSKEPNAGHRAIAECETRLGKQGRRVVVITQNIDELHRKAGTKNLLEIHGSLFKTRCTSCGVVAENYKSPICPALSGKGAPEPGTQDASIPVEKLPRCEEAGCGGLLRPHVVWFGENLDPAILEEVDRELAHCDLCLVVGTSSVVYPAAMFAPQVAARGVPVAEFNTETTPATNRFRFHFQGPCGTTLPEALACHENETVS
CRFBP-R2 block: antagonists of CRF-binding protein/CRF-R2 receptor complex; AID 588475; inhibition, % at 11.8 µM; hit rate 0.59% among 350,000; HEK293 CRF-R2/CRF-BP, CRF-induced calcium fluorescence;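 active = inhibition of the ligand-induced calcium signal above about 50% at the single tested concentration, limit read from the data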
R2B FP artifact: fluorescence polarization artifact in PKA-R2B activator counter-screen | activation, % at 11.4 µM | shares compounds with PKA-R2B act | FP artifact counterscreen | hit rate 6% among 270 | AID 504796; in the data active = activation above about 20%;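 note: Cy5 labelled IP20 peptide probe with compound but no PKA protein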
PKA-R2B confirm: PKA-R2B complex activation, confirmation; hit rate 9% among 270; fluorescence polarization; activation, % at 11.4 µM; shares compounds with PKA-R2B act; in the data active = activation above about 19%
Of the large screens only hits and unclear results are named; the others gave an inactive call (follow-up assays come after a bar, where shown). Most compounds without a hit are left out; they make up all but 1.5% or so of the library.

COc1ccc(OC)c(CC(NC(C)=O)C(=O)NC2CCN(c3c(Cc4ccccc4)c(C)nc4ncnn34)CC2)c1 (stereo not drawn)	PKA-R2B act 21 (no result: S100A4 inh HTS, SIRT5 inh) | R2B FP artifact inactive | PKA-R2B confirm inactive
CCCC(=O)Nc1ccc2c(c1)C(=O)N(C)C[C@H](OC)[C@@H](C)CN(Cc1ccccc1F)[C@@H](C)CO2	none (no result: PKA-R1A act, PKA-R2B act, CRFBP-R2 block)
C[C@@H]1CN([C@@H](C)CO)C(=O)c2cc(C#C[C@@H](C)O)cnc2O[C@@H]1CN(C)C(=O)Cc1ccncc1	none (no result: PKA-R1A act, PKA-R2B act, CRFBP-R2 block)
CCN1CCN(c2ccc(S(=O)(=O)N3CCOCC3)cc2NC(=O)c2ccc(F)cc2Cl)CC1	PKA-R2B act 19 | R2B FP artifact inactive | PKA-R2B confirm inactive
CC(=O)N(c1ccc(Cl)cc1)c1nc(C)cc(C)c1C#N	PKA-R2B act 20 | R2B FP artifact inactive | PKA-R2B confirm inactive
O=C(C[C@H]1C=C[C@H](NC(=O)CCN2CCCCC2)[C@H](CO)O1)Nc1ccccc1	none (no result: PKA-R1A act, PKA-R2B act, CRFBP-R2 block)
COc1ccccc1S(=O)(=O)N[C@@H]1C=C[C@H](CC(=O)NCc2cc(F)cc(F)c2)O[C@@H]1CO	none (no result: PKA-R1A act, PKA-R2B act, CRFBP-R2 block)
O=C(CCCC(=O)Nc1cccnc1)Nc1cccnc1	none (no result: S100A4 inh HTS, SIRT5 inh)
Cn1c(/C(C#N)=C(\O)c2ccc(S(=O)(=O)N3CCCCC3)cc2)nc2ccccc21	PKA-R2B act 19 | R2B FP artifact inactive | PKA-R2B confirm inactive
O=C(O)c1cnn(-c2nc(-c3cccc(F)c3)cs2)c1C(F)(F)F	none
CN(C)c1ccc2c(c1)[C@@H]1C[C@@H](CC(=O)O)O[C@@H](CO)[C@@H]1O2	none (no result: PKA-R1A act, PKA-R2B act, CRFBP-R2 block)
Cc1c(Cl)c(C(=O)NC2C3CC4CC(C3)CC2C4)nn1C (stereo not drawn)	PKA-R2B act 20 (no result: S100A4 inh HTS, SIRT5 inh) | R2B FP artifact inactive | PKA-R2B confirm inactive
Cc1ccsc1CNC12CC3CC(CC(C3)C1)C2	PKA-R2B act 21 | R2B FP artifact inactive | PKA-R2B confirm inactive
O=C1Nc2ccccc2/C1=C/c1cnc(-c2ccccc2)[nH]1	PKA-R2B act 19 | R2B FP artifact inactive | PKA-R2B confirm inactive
COc1ccc(S(=O)(=O)N(C)C[C@H]2OCCCC[C@@H](C)Oc3ccc(NS(C)(=O)=O)cc3C(=O)N([C@@H](C)CO)C[C@@H]2C)cc1	none (no result: PKA-R1A act, PKA-R2B act, CRFBP-R2 block)
COc1cc2cc(CN(Cc3ccc4c(c3)OCO4)C(=O)c3ccco3)c(=O)[nH]c2cc1OC	PKA-R2B act 21 (no result: S100A4 inh HTS, SIRT5 inh) | R2B FP artifact inactive | PKA-R2B confirm inactive
O=C(Nc1ccc(C(=O)O)cc1)/C(=C\c1ccco1)NC(=O)c1ccc(Br)cc1	PKA-R2B act 24, SIRT5 inh 24 | R2B FP artifact inactive | PKA-R2B confirm inactive
O=c1[nH]nc(SCc2nnc(-c3cccc(Cl)c3)o2)n1C1CCCCC1	PKA-R2B act 19 | R2B FP artifact inactive | PKA-R2B confirm inactive
CC(=O)Nc1ccc(S(=O)(=O)NNC(=O)COc2cc(C)ccc2C(C)C)cc1	PKA-R2B act 20 (no result: S100A4 inh HTS, SIRT5 inh) | R2B FP artifact inactive | PKA-R2B confirm inactive
CCn1c(SCC(=O)NCCc2ccc(Cl)cc2)nnc1-c1cccs1	PKA-R2B act 19 (no result: S100A4 inh HTS, SIRT5 inh) | R2B FP artifact inactive | PKA-R2B confirm inactive
COc1ccccc1NC(=O)N[C@H]1C=C[C@H](CC(=O)N2CCC(Cc3ccccc3)CC2)O[C@H]1CO	none (no result: PKA-R1A act, PKA-R2B act, CRFBP-R2 block)
C/C=C/c1ccc2c(c1)O[C@H](CN(C)Cc1ccc(F)cc1)[C@H](C)CN([C@H](C)CO)S2(=O)=O	none (no result: PKA-R1A act, PKA-R2B act, CRFBP-R2 block)
O=C(C[C@H]1C[C@H](C(=O)N2CCOCC2)[C@@]2(CCC3CCCC3)c3[nH]c4cc(-c5ccco5)ccc4c3CCN2C1=O)NCCC1=CCCCC1	none (no result: S100A4 inh HTS, SIRT5 inh)
Cc1nc(C)c(C(=O)N(c2ccc(F)cc2)C(C(=O)NCC2CCCO2)c2ccccc2)s1 (stereo not drawn)	PKA-R2B act 20 | R2B FP artifact inactive | PKA-R2B confirm inactive
COc1ccc2[nH]c(=O)c(CN(C(C)=O)c3ccc(C)cc3C)cc2c1	none
COc1ccc(C(=O)NCc2cn3c(C)csc3n2)cc1OC	none
Cc1ccc(S(=O)(=O)Nc2nc3ccccc3nc2NCC2CCCO2)cc1 (stereo not drawn)	none
COC(=O)Cc1cc(=O)n2[nH]cnc2n1	PKA-R2B act 19 (no result: S100A4 inh HTS, SIRT5 inh) | R2B FP artifact inactive | PKA-R2B confirm inactive
COc1ccc(C(C(=O)NC2CCCC2)N(C(=O)c2ccoc2C)c2ccccc2)cc1 (stereo not drawn)	none
CN(C)C(=O)C(CCN1CCC(O)(c2ccc(Cl)cc2)CC1)(c1ccccc1)c1ccccc1	none
O=C(CCSCCC(=O)NCC1CCCO1)NCC1CCCO1 (stereo not drawn)	PKA-R2B act 20 (no result: S100A4 inh HTS, SIRT5 inh) | R2B FP artifact inactive | PKA-R2B confirm inactive
CCC(=O)N1CC2(C1)[C@H](c1ccccc1)[C@H](CO)N2CCC(F)(F)F	none (no result: PKA-R1A act, PKA-R2B act, CRFBP-R2 block)
COc1ccc(CN(C)C[C@H]2Oc3c(NS(=O)(=O)c4cn(C)cn4)cccc3C(=O)N([C@@H](C)CO)C[C@H]2C)cc1	none (no result: PKA-R1A act, PKA-R2B act, CRFBP-R2 block)
CO[C@@H]1CN(C)C(=O)c2cc(NC(=O)C3CCCC3)ccc2OC[C@@H](C)N(C(=O)c2ccccc2)C[C@H]1C	none (no result: PKA-R1A act, PKA-R2B act, CRFBP-R2 block)
Cc1cccc(C)c1N1CCN(c2nc(N(C)C)oc(=O)c2C#N)CC1	PKA-R2B act 20 (no result: S100A4 inh HTS, SIRT5 inh) | R2B FP artifact inactive | PKA-R2B confirm inactive
COc1ccc(C#Cc2ccc3c(c2)[C@H]2[C@H](CCN2C(=O)CC2CC2)[C@H](CO)N3)cc1	none (no result: PKA-R1A act, PKA-R2B act, CRFBP-R2 block)
CN1[C@@H]2c3ccc(-c4ccc(F)cc4)c(=O)n3C[C@H]1[C@H](CO)[C@H]2C(=O)Nc1nccs1	none (no result: PKA-R1A act, PKA-R2B act, CRFBP-R2 block)
CC=Cc1ccc2n(c1=O)C[C@@H]1[C@@H](CO)[C@H](C(=O)N3CCOCC3)N(Cc3ccccc3)[C@H]21 (mixture of isomers)	none (no result: PKA-R1A act, PKA-R2B act, CRFBP-R2 block)
CN(C)CCCn1cnc2c(c1=N)C(c1ccccc1)c1ccc3ccccc3c1O2 (stereo not drawn)	PKA-R2B act 22 | R2B FP artifact inactive | PKA-R2B confirm inactive
O=C(NCc1ccccn1)c1ccc([N+](=O)[O-])cc1	none
COCCNC(=O)c1cc(-c2ccc3c(c2)OCO3)on1	PKA-R2B act 18 (no result: S100A4 inh HTS, SIRT5 inh) | R2B FP artifact inactive | PKA-R2B confirm inactive
COc1cccc(C(=O)Nc2ccc3c(c2)C(=O)N(C)C[C@H](OC)[C@H](C)CN(C(C)=O)[C@@H](C)CO3)c1	none (no result: PKA-R1A act, PKA-R2B act, CRFBP-R2 block)
Nc1nnc(Cc2cccc(Br)c2)s1	PKA-R2B act 20 | R2B FP artifact inactive | PKA-R2B confirm inactive
Cc1c(C(=O)O)sc(S(=O)(=O)N2CCN(C(=O)Cc3ccccc3)CC2)c1C(=O)O	none
O=C(Nc1ccc(C(F)(F)F)cc1)N1[C@@H]2CNC[C@H]1C2c1ccc(/C=C/c2ccccc2)cc1 (stereo partly drawn)	none (no result: PKA-R1A act, PKA-R2B act, CRFBP-R2 block)
Cc1ccsc1CNC1CCCCC1	none
CCOc1ccc(CC(=O)NCc2cn3c(C)csc3n2)cc1	PKA-R2B act 22 | R2B FP artifact inactive | PKA-R2B confirm inactive
